Results from ChEMBL document CHEMBL3132745, “Synthesis and Antimicrobial Activities of His(2-aryl)-Arg and Trp-His(2-aryl) Classes of Dipeptidomimetics” (Medchemcomm, 2014).
In brackets after ≈: the same amount, converted by molar mass. Activity calls are given as the source filed them.

What was measured:
[1] = tested on: Nakaseomyces glabratus; experiment: Antifungal activity against Candida glabrata assessed as growth inhibition; format: functional, organism-based
[2] = Selectivity index, ratio of cytotoxicity against african green monkey Vero cells to IC50 for Cryptococcus neoformans ATCC 90113; format: toxicity, cell-based; conditions: read-out: Selectivity Index
[3] = tested on: Escherichia coli; experiment: Antibacterial activity against Escherichia coli ATCC 35218 assessed as growth inhibition after 16-20 hrs by CLSI method; format: functional, organism-based
[4] = tested on: SK-OV-3; experiment: Cytotoxicity against human SKOV3 cells assessed as cell viability after 48 hrs by neutral red uptake assay; format: cell-based; conditions: sk-ov-3, 48 h
Summary of the method: (§1)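 Neutral red uptake assay on human cancer lines (SK-MEL, KB, BT-549, SK-OV-3) and noncancerous mammalian cells (VERO, LLC-PK1). Highest tested concentration was 10 µg/mL.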

[5] = tested on: Aspergillus fumigatus; experiment: Antifungal activity against Aspergillus fumigatus assessed as growth inhibition; format: functional, organism-based
[6] = tested on: Candida albicans; experiment: Antifungal activity against Candida albicans assessed as growth inhibition; format: functional, organism-based
[7] = tested on: BT-549; experiment: Cytotoxicity against human BT549 cells assessed as cell viability after 48 hrs by neutral red uptake assay; format: cell-based; conditions: bt-549, 48 h; summary of the method: as §1
[8] = tested on: Pichia kudriavzevii; experiment: Antifungal activity against Candida krusei assessed as growth inhibition; format: functional, organism-based
[9] = Selectivity index, ratio of cytotoxicity against human KB cells to IC50 for Cryptococcus neoformans ATCC 90113; format: toxicity, cell-based; conditions: read-out: Selectivity Index
[10] = Selectivity index, ratio of cytotoxicity against human BT549 cells to IC50 for Cryptococcus neoformans ATCC 90113; format: toxicity, cell-based, BT-549; conditions: read-out: Selectivity Index
[11] = tested on: LLC-PK1; experiment: Cytotoxicity against pig LLC-PK1 cells assessed as cell viability after 48 hrs by neutral red uptake assay; format: cell-based, Sus scrofa; conditions: llc-pk1, 48 h; summary of the method: as §1
[12] = Selectivity index, ratio of cytotoxicity against pig LLC-PK1 cells to IC50 for Cryptococcus neoformans ATCC 90113; format: toxicity, cell-based; conditions: read-out: Selectivity Index
[13] = tested on: KB; experiment: Cytotoxicity against human KB cells assessed as cell viability after 48 hrs by neutral red uptake assay; format: cell-based; summary of the method: as §1
[14] = tested on: Vero; experiment: Cytotoxicity against african green monkey Vero cells assessed as cell viability after 48 hrs by neutral red uptake assay; format: cell-based; conditions: chlorocebus sabaeus; summary of the method: as §1
[15] = tested on: SK-MEL; experiment: Cytotoxicity against human SK-MEL cells assessed as cell viability after 48 hrs by neutral red uptake assay; format: cell-based; summary of the method: as §1
[16] = Selectivity index, ratio of cytotoxicity against human SK-MEL cells to IC50 for Cryptococcus neoformans ATCC 90113; format: toxicity, cell-based; conditions: read-out: Selectivity Index
[17] = tested on: Cryptococcus neoformans; experiment: Antifungal activity against Cryptococcus neoformans ATCC 90113 assessed as growth inhibition after 70-74 hrs by CLSI method; format: functional, organism-based
[18] = Selectivity index, ratio of cytotoxicity against human SKOV3 cells to IC50 for Cryptococcus neoformans ATCC 90113; format: toxicity, cell-based, SK-OV-3; conditions: read-out: Selectivity Index
[19] = tested on: Staphylococcus aureus; experiment: Antibacterial activity against Staphylococcus aureus ATCC 29213 assessed as growth inhibition after 16-20 hrs by CLSI method; format: functional, organism-based
[20] = tested on: Staphylococcus aureus; experiment: Antibacterial activity against methicillin-resistant Staphylococcus aureus ATCC 33591 assessed as growth inhibition after 16-20 hrs by CLSI method; format: functional, organism-based
[21] = Cryptococcus neoformans, ATCC 90113
[22] = Cryptococcus neoformans, ATCC 90113, read-out: IC50

SMILES	growth inhibition (GI) [1]	selectivity ratio [2]	growth inhibition (GI) [3]	Activity [4]	growth inhibition (GI) [5]	growth inhibition (GI) [6]	Activity [7]	growth inhibition (GI) [8]	selectivity ratio [9]	selectivity ratio [10]	Activity [11]	selectivity ratio [12]	Activity [13]	Activity [14]	Activity [15]	selectivity ratio [16]	MFC [17, 21]	IC50 [17, 22]	MFC [17]	MIC [17]	further results
COC(=O)[C@H](CCCNC(=N)N)NC(=O)[C@@H](N)Cc1c[nH]c(-c2cccc3ccccc23)n1	inactive	> 7.3	inactive	> 10 µg/mL	inactive	inactive	> 10 µg/mL	inactive	> 7.3	> 7.3	> 10 µg/mL	> 7.3	> 10 µg/mL	> 10 µg/mL	> 10 µg/mL	> 7.3	2.5 µg/mL (≈ 5.54 µM)	1.38 µg/mL (≈ 3.06 µM)			MIC [17, 21]: 2.5 µg/mL (≈ 5.54 µM); selectivity ratio [18]: > 7.3
COC(=O)[C@H](Cc1c[nH]c(-c2ccc(-c3ccccc3)cc2)n1)NC(=O)[C@H](Cc1c[nH]c2ccccc12)NC(=O)OC(C)(C)C	inactive		inactive	> 10 µg/mL	inactive	inactive	> 10 µg/mL	inactive			> 10 µg/mL		> 10 µg/mL	> 10 µg/mL	> 10 µg/mL				inactive	inactive	IC50 [19]: 19 µg/mL (≈ 31.2 µM); MBC [19]: inactive; MIC [19]: inactive; IC50 [20]: Not Active; MBC [20]: inactive; MIC [20]: inactive; IC50 [17]: Not Active
COC(=O)[C@H](Cc1c[nH]c(-c2ccc(C(C)(C)C)cc2)n1)NC(=O)[C@H](Cc1c[nH]c2ccccc12)NC(=O)OC(C)(C)C	inactive		inactive	> 10 µg/mL	inactive	inactive	> 10 µg/mL	inactive			> 10 µg/mL		> 10 µg/mL	> 10 µg/mL	> 10 µg/mL			18.7 µg/mL (≈ 31.8 µM)	inactive	inactive	IC50 [19]: 15.1 µg/mL (≈ 25.6 µM); MBC [19]: inactive; MIC [19]: inactive; IC50 [20]: Not Active; MBC [20]: inactive; MIC [20]: inactive
COC(=O)[C@H](CCCNC(=N)N)NC(=O)[C@@H](N)Cc1c[nH]c(-c2ccc(-c3ccccc3)cc2)n1	inactive	> 1.8	inactive	> 10 µg/mL	inactive	inactive	> 10 µg/mL	inactive	> 1.8	> 1.8	> 10 µg/mL	> 1.8	> 10 µg/mL	> 10 µg/mL	> 10 µg/mL	> 1.8	10 µg/mL (≈ 20.9 µM)	5.49 µg/mL (≈ 11.5 µM)			MIC [17, 21]: 10 µg/mL (≈ 20.9 µM); selectivity ratio [18]: > 1.8
N=C(N)NCCC[C@H](NC(=O)[C@@H](N)Cc1c[nH]c(-c2cccc3ccccc23)n1)C(=O)NCc1ccccc1	inactive	> 16.1	inactive	> 10 µg/mL	inactive	inactive	> 10 µg/mL	inactive	> 16.1	> 16.1	> 10 µg/mL	> 16.1	> 10 µg/mL	> 10 µg/mL	> 10 µg/mL	> 16.1	1.25 µg/mL (≈ 2.37 µM)	0.62 µg/mL (≈ 1.18 µM)			MIC [17, 21]: 1.25 µg/mL (≈ 2.37 µM); selectivity ratio [18]: > 16.1
CC(C)(C)OC(=O)N[C@@H](Cc1c[nH]c2ccccc12)C(=O)N[C@@H](Cc1c[nH]c(-c2ccc(C(C)(C)C)cc2)n1)C(=O)NCc1ccccc1	inactive		inactive	> 10 µg/mL	inactive	inactive	> 10 µg/mL	inactive			> 10 µg/mL		> 10 µg/mL	> 10 µg/mL	> 10 µg/mL				inactive	inactive	IC50 [19]: 10.2 µg/mL (≈ 15.3 µM); MBC [19]: inactive; MIC [19]: inactive; IC50 [20]: Not Active; MBC [20]: inactive; MIC [20]: inactive; IC50 [17]: Not Active
CC(C)(C)OC(=O)N[C@@H](Cc1c[nH]c(-c2ccccc2)n1)C(=O)N[C@@H](CCCNC(=N)N)C(=O)NCc1ccccc1	inactive	> 3.9	inactive	> 10 µg/mL	inactive	inactive	> 10 µg/mL	inactive	> 3.9	> 3.9	> 10 µg/mL	> 3.9	> 10 µg/mL	> 10 µg/mL	> 10 µg/mL	> 3.9	5 µg/mL (≈ 8.67 µM)	2.56 µg/mL (≈ 4.44 µM)			MIC [17, 21]: 5 µg/mL (≈ 8.67 µM); selectivity ratio [18]: > 3.9
N=C(N)NCCC[C@H](NC(=O)[C@@H](N)Cc1c[nH]c(-c2ccccc2)n1)C(=O)NCc1ccccc1	inactive	> 8.2	inactive	> 10 µg/mL	inactive	inactive	> 10 µg/mL	inactive	> 8.2	> 8.2	> 10 µg/mL	> 8.2	> 10 µg/mL	> 10 µg/mL	> 10 µg/mL	> 8.2	2.5 µg/mL (≈ 5.25 µM)	1.22 µg/mL (≈ 2.56 µM)			MIC [17, 21]: 2.5 µg/mL (≈ 5.25 µM); selectivity ratio [18]: > 8.2
COC(=O)[C@H](Cc1c[nH]c(-c2ccc(OC)cc2)n1)NC(=O)[C@@H](N)Cc1c[nH]c2ccccc12	inactive		inactive	> 10 µg/mL	inactive	inactive	> 10 µg/mL	inactive			> 10 µg/mL		> 10 µg/mL	> 10 µg/mL	> 10 µg/mL				inactive	inactive	IC50 [17]: Not Active
COC(=O)[C@H](Cc1c[nH]c(-c2ccc(OC)cc2)n1)NC(=O)[C@H](Cc1c[nH]c2ccccc12)NC(=O)OC(C)(C)C	inactive		inactive	> 10 µg/mL	inactive	inactive	> 10 µg/mL	inactive			> 10 µg/mL		> 10 µg/mL	> 10 µg/mL	> 10 µg/mL				inactive	inactive	IC50 [17]: Not Active
COC(=O)[C@H](Cc1c[nH]c(-c2cccc3ccccc23)n1)NC(=O)[C@H](Cc1c[nH]c2ccccc12)NC(=O)OC(C)(C)C	inactive		inactive	> 10 µg/mL	inactive	inactive	> 10 µg/mL	inactive			> 10 µg/mL		> 10 µg/mL	> 10 µg/mL	> 10 µg/mL				inactive	inactive	IC50 [17]: Not Active
